In article PMC7557949 (ACS Omega, 2020):
Values after ≈ are worked out from the molar mass of the structure shown.

Assays:
[1] = tested on: herpes simplex virus type 1 (HSV-1); assay: Plaque assay, antiviral activity against HSV-1; format: cell-based; details: nontoxic dose of compound; average of three independent measurements
[2] = tested on: coxsackievirus B4 (CBV4); assay: Plaque assay, antiviral activity against CBV4; format: cell-based; details: nontoxic dose of compound; average of three independent measurements
In short: (§1)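 Plaque reduction. Nontoxic dilutions of test compound were mixed 1:1 with virus at 1 × 105, 1 × 106 or 1 × 107, for 0.5 h at 37 °C. 10-fold dilutions went onto BGM (CBV4), FRHK4 (HAV HM 175) or Hep-2 (adenovirus 7), with 1 h adsorption at 37 °C. Overlay was 2× DMEM plus 1% agarose. Cells were formalin-fixed and crystal violet-stained, and plaques counted. Triplicate. IC50 is the half-maximal plaque-reduction concentration.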

[3] = tested on: hepatitis A virus HM 175 (HAV HM 175); assay: Plaque assay, antiviral activity against HAV HM 175; format: cell-based; details: nontoxic dose of compound; average of three independent measurements
In short: as §1

[4] = tested on: ED-43/SG-Feo (VYG) replicon of hepatitis C virus genotype 4a (HCVcc); assay: Antiviral bioassay against ED-43/SG-Feo; format: cell-based; details: nontoxic dose of compound; average of three independent measurements
In short: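 Huh 7.5 cells carrying the ED-43/SG-Feo (VYG) HCV genotype 4a subgenomic replicon were treated with the nontoxic dose of test compound. Replicon RNA copies were quantified by TaqMan qRT-PCR, and the result was expressed as percent reduction.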

[5] = tested on: adenovirus type 7 (HAdV7); assay: Plaque assay, antiviral activity against adenovirus type 7; format: cell-based; details: nontoxic dose of compound; average of three independent measurements
In short: as §1

[6] = tested on: S. aureus (ATCC:6538); assay: Agar well diffusion, inhibition zone; format: cell-based, Staphylococcus aureus; details: for zone of inhibition at 15000 µg/mL: Staphylococcus aureus, 24 h, read-out: diameter of the IZ, S. aureus (ATCC:6538)
In short: (§2)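 Agar well diffusion. Saline inoculum adjusted to McFarland 0.5 ([…]), i.e. OD 0.13 at 625 nm, and swabbed over dried agar. After 15 min drying, 6 mm wells received 100 μL of test compound at 15 mg/mL. Plates incubated at 37 °C; bacterial zones read in mm after 24 h incubation […]. Triplicate, reported as mm ± SD. Gentamicin and ampicillin served as reference drugs.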

[7] = tested on: S. mutans (ATCC:25175); assay: Agar well diffusion, inhibition zone; format: cell-based; details: Streptococcus mutans, 24 h, read-out: diameter of the IZ, S. mutans (ATCC:25175)
In short: as §2

[8] = tested on: K. pneumonia (ATCC:4415); assay: MIC, twofold serial dilution in agar; format: cell-based; details: Klebsiella pneumoniae, read-out: MIC, K. pneumonia (ATCC:4415)
[9] = tested on: S. aureus (ATCC:6538); assay: MIC, twofold serial dilution in agar; format: cell-based; details: Staphylococcus aureus, read-out: MIC, S. aureus (ATCC:6538)
[10] = tested on: S. mutans (ATCC:25175); assay: MIC, twofold serial dilution in agar; format: cell-based; details: Streptococcus mutans, read-out: MIC, S. mutans (ATCC:25175)
[11] = biological target: T1, dihydrofolate reductase (DHFR) (Homo sapiens, UniProt P00374); assay: DHFR inhibitor screening assay; format: biochemical; details: for IC50: IC50 on the DHFR, average of three measurements; for inhibition at 0.01 µg/mL: read-out: percent inhibition of DHFR at 0.01 (μg/mL); for inhibition at 0.1 µg/mL: read-out: percent inhibition of DHFR at 0.1 (μg/mL); for inhibition at 1 µg/mL: read-out: percent inhibition of DHFR at 1 (μg/mL); for inhibition at 10 µg/mL: read-out: percent inhibition of DHFR at 10 (μg/mL)
T1 sequence (P00374 1-187): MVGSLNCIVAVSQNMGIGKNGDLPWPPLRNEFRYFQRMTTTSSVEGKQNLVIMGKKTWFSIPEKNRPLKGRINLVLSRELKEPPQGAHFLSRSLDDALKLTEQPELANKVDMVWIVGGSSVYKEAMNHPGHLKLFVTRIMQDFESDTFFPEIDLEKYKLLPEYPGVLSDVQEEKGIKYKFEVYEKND

| Structure (SMILES) | mean % of reduction, herpes simplex virus [1] [%] | mean % of reduction, CBV4 [2] [%] | mean % of reduction, HAV HM 175 [3] [%] | mean % of reduction, HCVcc genotype 4 [4] [%] | mean % of reduction, adenovirus type 7 [5] [%] | zone of inhibition at 15000 µg/mL [6] [mm] | zone of inhibition at 15000 µg/mL [7] [mm] | MIC [8] [µg/mL] | MIC [9] [µg/mL] | MIC [10] [µg/mL] | IC50 [11] [nM] | inhibition at 0.01 µg/mL [11] [%] | inhibition at 0.1 µg/mL [11] [%] | inhibition at 1 µg/mL [11] [%] | inhibition at 10 µg/mL [11] [%] | diameter of the IZ, S. aureus (ATCC:6538) ([6]; 15 mg/mL, 100 μL per well, mm ± SD) [mm] |
| --- | --- | --- | --- | --- | --- | --- | --- | --- | --- | --- | --- | --- | --- | --- | --- | --- |
| CCSC(SCC)=C(C#N)c1nc2ccccc2s1 [3b, 2-(Benzo[d]thiazol-2-yl)-3,3-bis(ethylthio)acrylonitrile] | 26.7 ± 0.20 | 20.0 ± 0.20 | 40.0 ± 0.30 | 20.0 ± 0.25 | 30.0 ± 0.30 | – | – | – | – | – | – | – | – | – | – | – |
| CSc1c(-c2nc3ccccc3s2)c(N)n(NS(=O)(=O)c2ccccc2)c(=O)c1C#N [8a, N-(6-Amino-5-(benzo[d]thiazol-2-yl)-3-cyano-4-(methylthio)-2-oxopyridin-1(2H)-yl)benzenesulfonamide] | 30.0 ± 0.25 | – | – | 20.0 ± 0.10 | – | 25.8 ± 0.5 | 19.8 ± 1 | – | – | – | – | – | – | – | – | – |
| CSc1c(-c2nc3ccccc3s2)c(N)n(NS(=O)(=O)c2ccc(C)cc2)c(=O)c1C#N [8b, N-(6-Amino-5-(benzo[d]thiazol-2-yl)-3-cyano-4-(methylthio)-2-oxopyridin-1(2H)-yl)-4-methylbenzenesulfonamide] | 33.3 ± 0.25 | 30.0 ± 0.15 | 36.7 ± 0.30 | 26.7 ± 0.25 | 20.0 ± 0.20 | 19.3 ± 1 | 10.7 ± 0.5 | 125 (≈ 258 µM) | 1000 (≈ 2070 µM) | 250 (≈ 517 µM) | 2830 | 19.9 | 40.8 | 50.4 | 57.7 | – |
| CCSc1c(-c2nc3ccccc3s2)c(N)n(NS(=O)(=O)c2ccccc2)c(=O)c1C#N [8c, N-(6-Amino-5-(benzo[d]thiazol-2-yl)-3-cyano-4-(ethylthio)-2-oxopyridin-1(2H)-yl)benzenesulfonamide] | 10.0 ± 0.15 | 13.3 ± 0.10 | 10.0 ± 0.15 | 16.7 ± 0.15 | 10.0 ± 0.15 | 24.5 ± 0.7 | 21.3 ± 1.1 | – | – | – | – | – | – | – | – | – |
| CCSc1c(-c2nc3ccccc3s2)c(N)n(NS(=O)(=O)c2ccc(C)cc2)c(=O)c1C#N [8d, N-(6-Amino-5-(benzo[d]thiazol-2-yl)-3-cyano-4-(ethylthio)-2-oxopyridin-1(2H)-yl)-4-methylbenzenesulfonamide] | – | – | – | – | – | 29.9 ± 0.6 | 12.5 ± 1 | – | – | – | – | – | – | – | – | – |
| Nc1n[nH]c2c(-c3nc4ccccc4s3)c(N)n(NS(=O)(=O)c3ccccc3)c(=O)c12 [9a, N-(3,6-Diamino-7-(benzo[d]thiazol-2-yl)-4-oxo-1H-pyrazolo[4,3-c]pyridin-5(4H)-yl)benzenesulfonamide] | 20.0 ± 0.15 | 13.3 ± 0.10 | 10.0 ± 0.10 | 13.3 ± 0.10 | 10.0 ± 0.10 | 34 ± 1 | 13.9 ± 0.5 | – | 125 (≈ 276 µM) | 1000 (≈ 2210 µM) | 1540 | 22.6 | 33.8 | 53.6 | 68.4 | 34.0 ± 1.0 |
